From ChEMBL document CHEMBL4825671, “Design, synthesis and biological evaluation of novel FXIa inhibitors with 2-phenyl-1H-imidazole-5-carboxamide moiety as P1 fragment” (Eur J Med Chem, 2021)
Each block holds one molecule with its values, some of them ahead of it.

How the values were obtained:
Coagulation factor XI [1] = biological target: T1, Coagulation factor XI (Homo sapiens, UniProt P03951); experiment: Binding affinity to coagulation factor 11a (unknown origin) assessed as inhibition constant using (p-Glu-Pro-Arg-pNa,HCl) as substrate preincubated for 5 mins followed by substrate addition and measured after 10 mins
Coagulation factor XI [2] = biological target: T1, Coagulation factor XI; experiment: Inhibition of coagulation factor 11a (unknown origin) at 100 uM using (p-Glu-Pro-Arg-pNa,HCl) as substrate preincubated for 5 mins followed by substrate addition and measured after 10 mins relative to control; conditions: time 15.0 min
Coagulation factor VII = biological target: T2, Coagulation factor VII (Homo sapiens, UniProt P08709); experiment: Binding affinity to coagulation factor 7a (unknown origin) assessed as inhibition constant using CH3SO2-D-CHA-But-Arg-pNA,ACOH as substrate preincubated for 10 mins followed by substrate addition and further incubated for 10 mins
T2 sequence (P08709 whole entry): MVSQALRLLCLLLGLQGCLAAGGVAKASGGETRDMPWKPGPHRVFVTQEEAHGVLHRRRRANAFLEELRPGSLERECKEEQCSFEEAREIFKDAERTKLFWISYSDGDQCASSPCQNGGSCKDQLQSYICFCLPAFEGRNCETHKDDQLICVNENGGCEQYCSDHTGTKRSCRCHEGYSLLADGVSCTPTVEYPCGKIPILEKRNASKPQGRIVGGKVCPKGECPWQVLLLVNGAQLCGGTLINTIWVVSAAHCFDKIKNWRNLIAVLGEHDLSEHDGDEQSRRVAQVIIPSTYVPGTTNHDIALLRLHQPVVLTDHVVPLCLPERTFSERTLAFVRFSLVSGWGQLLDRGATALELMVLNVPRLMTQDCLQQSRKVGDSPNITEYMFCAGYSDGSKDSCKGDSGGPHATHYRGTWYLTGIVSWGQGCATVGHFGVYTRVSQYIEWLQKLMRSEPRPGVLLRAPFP
In short: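 FVIIa was preincubated with compound or blank buffer at 37 °C for 10 min. Chromogenic substrate was added and absorbance read at 405 nm. Compounds came from DMSO stocks (10 mM) diluted in assay buffer. IC50 was derived from a concentration range.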

Coagulation factor X = Coagulation factor X (Homo sapiens, UniProt P00742); experiment: Binding affinity to coagulation factor 10a (unknown origin) assessed as inhibition constant using CH3OCO-D-CHA-Gly-Arg-pNA,ACOH as substrate preincubated for 10 mins followed by substrate addition
In short: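 FXa was preincubated with compound or blank buffer at 25 °C for 10 min. Chromogenic substrate was added and absorbance read at 405 nm. Compounds came from DMSO stocks (10 mM) diluted in assay buffer. IC50 was derived from a concentration range.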

[3] = Binding affinity to thrombin (unknown origin) assessed as inhibition constant using H-D-Phe-Pip-Arg-pNA,2HCl as substrate preincubated for 10 mins followed by substrate addition; set-up: species or system Homo sapiens
In short: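 Thrombin was preincubated with compound or blank buffer at 25 °C for 10 min. Chromogenic substrate was added and absorbance read at 405 nm. Compounds came from DMSO stocks (10 mM) diluted in assay buffer. IC50 was derived from a concentration range.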

Homo sapiens [4] = species: Homo sapiens; experiment: Selectivity ratio of Ki for coagulation factor 7a (unknown origin) to Ki for coagulation factor 11a (unknown origin)
Homo sapiens [5] = species: Homo sapiens; experiment: Selectivity ratio of Ki for coagulation factor 10a (unknown origin) to Ki for coagulation factor 11a (unknown origin)
Homo sapiens [6] = species: Homo sapiens; experiment: Selectivity ratio of Ki for thrombin (unknown origin) to Ki for coagulation factor 11a (unknown origin)
Homo sapiens [7] = species: Homo sapiens; experiment: Selectivity ratio of Ki for plasma kallikrein (unknown origin) to Ki for coagulation factor 11a (unknown origin)
Homo sapiens [8] = species: Homo sapiens; experiment: Competitive inhibition of coagulation factor 11a (unknown origin) assessed as Km at 0.005 uM using varying levels (p-Glu-Pro-Arg-pNa,HCl) as substrate by Lineweaver-Burk plot analysis
In short: (§1)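 Same FXIa assay (37 °C, 5 min preincubation, 405 nm read), run at four substrate levels with final concentrations of 42.5, 85, 170 and 340. Km and Vmax were taken from a Lineweaver-Burk plot using the Michaelis-Menten relationship.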

Homo sapiens [9] = species: Homo sapiens; experiment: Competitive inhibition of coagulation factor 11a (unknown origin) assessed as Km at 0.01 uM using varying levels (p-Glu-Pro-Arg-pNa,HCl) as substrate by Lineweaver-Burk plot analysis; in short: as §1
Homo sapiens [10] = species: Homo sapiens; experiment: Competitive inhibition of coagulation factor 11a (unknown origin) assessed as Km at 0.02 uM using varying levels (p-Glu-Pro-Arg-pNa,HCl) as substrate by Lineweaver-Burk plot analysis; in short: as §1
Homo sapiens [11] = species: Homo sapiens; experiment: Competitive inhibition of coagulation factor 11a (unknown origin) assessed as Km at 0.04 uM using varying levels (p-Glu-Pro-Arg-pNa,HCl) as substrate by Lineweaver-Burk plot analysis; in short: as §1
Homo sapiens [12] = species: Homo sapiens; experiment: Competitive inhibition of coagulation factor 11a (unknown origin) assessed as Vmax at 0.005 to 0.04 uM using varying levels (p-Glu-Pro-Arg-pNa,HCl) as substrate by Lineweaver-Burk plot analysis; conditions: dose 0.005-0.04 µM; in short: as §1
Homo sapiens [13] = species: Homo sapiens; experiment: Competitive inhibition of coagulation factor 11a (unknown origin) using varying levels (p-Glu-Pro-Arg-pNa,HCl) as substrate by Lineweaver-Burk plot analysis; conditions: dose 0.005-0.04 µM; in short: as §1
Oryctolagus cuniculus [14] = experiment: Antithrombotic activity in New Zealand White rabbit model of AV-shunt induced thrombosis assessed as reduction in thrombosis weight by measuring inhibition of thrombosis formation at 0.5 mg/kg, administered as iv bolus dose and subsequently followed by 0.8 mg/kg/hr as iv infusion relative to control; type: functional
In short: (§2)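 Male New Zealand White rabbits under urethane anesthesia (1.25 g/kg). A control-period AV shunt gave the baseline thrombus wet weight, found by subtraction. The compound in saline vehicle was then given as an IV bolus followed by continuous IV infusion via the jugular vein. A new AV shunt ran for 40 min. Result is % inhibition of thrombus formation, treatment versus control period. Three rabbits per group.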

Oryctolagus cuniculus [15] = experiment: Antithrombotic activity in New Zealand White rabbit model of AV-shunt induced thrombosis assessed as reduction in thrombosis weight by measuring inhibition of thrombosis formation at 2.5 mg/kg, administered as iv bolus dose and subsequently followed by 4 mg/kg/hr as iv infusion relative to control; type: functional; in short: as §2
Oryctolagus cuniculus [16] = experiment: Antithrombotic activity in New Zealand White rabbit model of AV-shunt induced thrombosis assessed as reduction in thrombosis weight by measuring inhibition of thrombosis formation at 5 mg/kg, administered as iv bolus dose and subsequently followed by 8 mg/kg/hr as iv infusion relative to control; type: functional; in short: as §2
Plasma kallikrein = Plasma kallikrein (Homo sapiens, UniProt P03952); experiment: Binding affinity to plasma kallikrein (unknown origin) assessed as inhibition constant using D-Pro-Phe,Arg,pNa,2HCl as substrate preincubated for 15 mins followed by substrate addition
Sequence of Plasma kallikrein (P03952 20-390 limits assumed): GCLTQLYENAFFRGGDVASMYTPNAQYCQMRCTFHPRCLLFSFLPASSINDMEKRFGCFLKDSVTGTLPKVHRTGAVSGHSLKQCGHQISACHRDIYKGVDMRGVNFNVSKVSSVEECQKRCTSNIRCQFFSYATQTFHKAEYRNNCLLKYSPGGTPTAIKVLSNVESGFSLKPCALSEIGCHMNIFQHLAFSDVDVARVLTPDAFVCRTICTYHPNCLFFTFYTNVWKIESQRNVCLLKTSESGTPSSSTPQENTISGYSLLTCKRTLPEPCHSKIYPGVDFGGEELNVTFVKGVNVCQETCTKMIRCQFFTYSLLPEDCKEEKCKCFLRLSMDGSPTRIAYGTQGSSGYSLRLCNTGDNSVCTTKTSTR
Sequence of Plasma kallikrein (P03952 391-638 limits assumed): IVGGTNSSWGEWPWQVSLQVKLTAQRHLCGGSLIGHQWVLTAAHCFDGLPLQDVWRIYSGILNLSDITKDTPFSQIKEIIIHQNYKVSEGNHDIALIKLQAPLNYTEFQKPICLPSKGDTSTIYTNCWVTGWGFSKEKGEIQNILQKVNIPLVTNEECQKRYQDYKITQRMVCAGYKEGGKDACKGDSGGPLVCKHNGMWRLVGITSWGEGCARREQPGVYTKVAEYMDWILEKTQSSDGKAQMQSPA

T1 sequence (P03951 19-387 limits assumed): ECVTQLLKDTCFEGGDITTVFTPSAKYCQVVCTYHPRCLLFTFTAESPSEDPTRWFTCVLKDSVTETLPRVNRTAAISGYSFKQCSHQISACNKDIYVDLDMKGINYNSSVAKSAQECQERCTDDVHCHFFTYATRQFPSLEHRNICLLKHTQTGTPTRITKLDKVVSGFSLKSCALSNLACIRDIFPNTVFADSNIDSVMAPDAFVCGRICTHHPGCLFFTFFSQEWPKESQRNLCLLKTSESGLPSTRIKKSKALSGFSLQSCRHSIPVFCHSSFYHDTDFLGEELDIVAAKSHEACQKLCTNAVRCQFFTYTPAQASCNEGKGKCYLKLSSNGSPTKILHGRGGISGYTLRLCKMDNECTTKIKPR
T1 sequence (P03951 388-625 limits assumed): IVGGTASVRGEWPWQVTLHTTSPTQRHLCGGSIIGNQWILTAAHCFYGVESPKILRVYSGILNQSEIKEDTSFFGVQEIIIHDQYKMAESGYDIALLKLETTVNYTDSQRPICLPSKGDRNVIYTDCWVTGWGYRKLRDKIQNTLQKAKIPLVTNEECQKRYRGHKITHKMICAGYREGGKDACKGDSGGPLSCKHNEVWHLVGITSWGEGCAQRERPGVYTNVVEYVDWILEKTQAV
Sequence of Coagulation factor X (P00742 41-179 limits assumed): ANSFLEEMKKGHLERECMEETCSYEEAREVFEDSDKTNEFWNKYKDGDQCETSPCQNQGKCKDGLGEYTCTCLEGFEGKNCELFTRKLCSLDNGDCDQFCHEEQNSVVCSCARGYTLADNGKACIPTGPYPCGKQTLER
Sequence of Coagulation factor X (P00742 235-488 limits assumed): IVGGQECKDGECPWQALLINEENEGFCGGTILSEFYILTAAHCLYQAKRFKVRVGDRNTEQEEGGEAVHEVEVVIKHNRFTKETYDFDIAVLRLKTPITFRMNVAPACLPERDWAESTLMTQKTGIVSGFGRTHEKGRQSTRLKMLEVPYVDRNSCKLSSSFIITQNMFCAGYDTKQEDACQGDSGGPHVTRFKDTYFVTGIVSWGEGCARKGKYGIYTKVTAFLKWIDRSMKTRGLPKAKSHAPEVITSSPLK

SMILES: Cc1nc(-c2ccc(Cl)cc2)n(O)c1C(=O)N[C@@H](Cc1ccccc1)C(=O)Nc1ccc(C(=O)O)cc1
- Ki (Coagulation factor XI [1]): > 100000 nM
- inhibition (Coagulation factor XI [2]): 22.5%

SMILES: COc1ccc(-c2nc(C)c(C(=O)O)n2O)cc1C#N
- Ki (Coagulation factor XI [1]): 243000 nM

SMILES: Cc1nc(-c2cccc(Cl)c2F)n(O)c1C(=O)N[C@@H](Cc1ccc(N)cc1)C(=O)Nc1ccc2[nH]c(C(=O)O)cc2c1
- Ki (Coagulation factor XI [1]): 3080 nM

SMILES: Cc1nc(-c2ccccc2Cl)n(O)c1C(=O)N[C@@H](Cc1ccccc1)C(=O)Nc1ccc(C(=O)O)cc1
- Ki (Coagulation factor XI [1]): > 100000 nM
- inhibition (Coagulation factor XI [2]): 34.1%

SMILES: COn1c(-c2cccc(Cl)c2F)nc(C)c1C(=O)N[C@@H](Cc1ccccc1)C(=O)Nc1ccc(C(=O)O)cc1
- Ki (Coagulation factor XI [1]): > 100000 nM
- inhibition (Coagulation factor XI [2]): 0%

SMILES: Cc1nc(-c2cccc(Cl)c2F)n(O)c1C(=O)N[C@@H](Cc1ccc(Br)cc1)C(=O)Nc1ccc2[nH]c(C(=O)O)cc2c1
- Ki (Coagulation factor XI [1]): 962 nM

SMILES: Cc1nc(-c2ccc(O)c(C#N)c2)n(O)c1C(=O)O
- Ki (Coagulation factor XI [1]): 228000 nM

SMILES: Cc1nc(-c2cccc(Cl)c2)n(O)c1C(=O)N[C@@H](Cc1ccccc1)C(=O)Nc1ccc(C(=O)O)cc1
- Ki (Coagulation factor XI [1]): 14500 nM

SMILES: Cc1nc(-c2cccc(Cl)c2F)n(O)c1C(=O)N[C@@H](Cc1ccccc1)C(=O)Nc1ccc2[nH]c(C(=O)O)cc2c1
- Ki (Coagulation factor XI [1]): 2820 nM

Stronger by Ki (Coagulation factor XI [1]), values ahead:

- Ki (Coagulation factor XI [1]): 356 nM
SMILES: Cc1nc(-c2cccc(Cl)c2F)n(O)c1C(=O)N[C@@H](Cc1ccc(Cl)cc1)C(=O)Nc1ccc2[nH]c(C(=O)O)cc2c1

- Ki (Coagulation factor XI [1]): 259 nM
SMILES: Cc1nc(-c2cccc(Cl)c2F)n(O)c1C(=O)N[C@@H](Cc1ccc(NC(=O)C2CC2)cc1)C(=O)Nc1ccc2[nH]c(C(=O)O)cc2c1

- Ki (Coagulation factor XI [1]): 155 nM
SMILES: Cc1nc(-c2cccc(Cl)c2F)n(O)c1C(=O)N[C@@H](Cc1ccc(NC(=O)c2ccccn2)cc1)C(=O)Nc1ccc2[nH]c(C(=O)O)cc2c1

- Ki (Coagulation factor XI [1]): 81.3 nM
SMILES: Cc1nc(-c2cccc(Cl)c2F)n(O)c1C(=O)N[C@@H](Cc1ccc(NC(=O)c2ncccn2)cc1)C(=O)Nc1ccc2[nH]c(C(=O)O)cc2c1

- Ki (Coagulation factor XI [1]): 53 nM
SMILES: C#CC(=O)Nc1ccc(C[C@H](NC(=O)c2c(C)nc(-c3cccc(Cl)c3F)n2O)C(=O)Nc2ccc3[nH]c(C(=O)O)cc3c2)cc1

- Ki (Coagulation factor XI [1]): 33.9 nM
SMILES: Cc1nc(-c2cccc(Cl)c2F)n(O)c1C(=O)N[C@@H](Cc1ccc(NC(=O)C2CCCC2)cc1)C(=O)Nc1ccc2[nH]c(C(=O)O)cc2c1

- Ki (Coagulation factor XI [1]): 26 nM
SMILES: Cc1nc(-c2cccc(Cl)c2F)n(O)c1C(=O)N[C@@H](Cc1ccc(NC(=O)CC(C)C)cc1)C(=O)Nc1ccc2[nH]c(C(=O)O)cc2c1

- Ki (Coagulation factor XI [1]): 22.5 nM
SMILES: Cc1nc(-c2cccc(Cl)c2F)n(O)c1C(=O)N[C@@H](Cc1ccc(NC(=O)C2CCC2)cc1)C(=O)Nc1ccc2[nH]c(C(=O)O)cc2c1

- Ki (Coagulation factor XI [1]): 9 nM
- Ki (Coagulation factor VII): 4190 nM
- Ki (Coagulation factor X): > 8000 nM
- Ki [3]: > 12500 nM
- Ratio Ki (Homo sapiens [4]): > 400
- Ratio Ki (Homo sapiens [5]): > 400
- Ratio Ki (Homo sapiens [6]): > 400
- Ratio Ki (Homo sapiens [7]): 21.3
- Km (Homo sapiens [8]): 45.5 µM
- Km (Homo sapiens [9]): 60.3 µM
- Km (Homo sapiens [10]): 89.9 µM
- Km (Homo sapiens [11]): 128 µM
- Vmax (Homo sapiens [12]): 0.17 µM/min
- inhibition (Homo sapiens [13]): Dose-Dependent Effect
- Ki (Plasma kallikrein): 192 nM
SMILES: Cc1nc(-c2cccc(Cl)c2F)n(O)c1C(=O)N[C@@H](Cc1ccc(NC(=O)C2CC2C)cc1)C(=O)Nc1ccc2[nH]c(C(=O)O)cc2c1 (stereo partly drawn)
- inhibition (INH) (Oryctolagus cuniculus [14]): 26.8%
- inhibition (INH) (Oryctolagus cuniculus [15]): 42.67%
- inhibition (INH) (Oryctolagus cuniculus [16]): 51.04%
